# Experimental data reported in the array DNA melting data of Ke et al. (doi:10.1101/2024.01.08.574731).
# Legend:
# [1] = melting temperature; fluorescence melt of hairpins on a sequencing array, two-state fit, raised by 9.35 °C to match UV melts; details: sodium 0.088 M
# Method in brief: (§1)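 Melting temperature and folding enthalpy were derived from bootstrapped two-state fits. The fitted temperatures were raised by 9.35 °C to agree with UV melts, and four replicates were combined by inverse variance. The underlying data were Cy3 fluorescence images of library hairpins, with annealed Cy3 and quencher oligos, on a sequenced MiSeq flow cell in 50 mM Na-HEPES pH 8.0, 25 mM NaCl, taken in 2.5 °C steps up to 60 °C, normalised to pre-quench Cy3 and to control constructs.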
# [2] = folding enthalpy; higher = less favourable; fluorescence melt of hairpins on a sequencing array, two-state fit; details: sodium 0.088 M
# Method in brief: as §1
Sequence,Tm [1] [°C],folding enthalpy [2] [kcal/mol]
GGGTTGGGAAACCAATCC ((.((((....)))).)),50.8,-32.8
GGGTTGGGAAACCAGCTC (.(.(((....))).).),36.1,-18.6
GGTAAATCGAAAGATACC (((..(((....)))))),30.4,-15.1
GGTAACCGAAAGGTAACC (((.(((....))).))),50.8,-20.8
GGTAACCGAAAGGTGACC (((.(((....))).))),55.4,-36.3
GGTAACGAAAGTTACACC ((((((....)))..))),43.5,-13.9
GGTAACGAAAGTTATACC ((((((....)))..))),32.6,-22.1
GGTAACGAAAGTTCCACC ((((((....)))..))),33.3,-12.3
GGTAACGAAAGTTCTACC ((((((....)))..))),28.2,-13.9
GGTAACGAAAGTTTACC ((((((....))).))),43.3,-22.4
GGTAACGAAAGTTTGACC ((((((....)))..))),28.9,-19.4
GGTAACGGAAACGTCACC (((.(((....))).))),42.8,-32
GGTAACTCGAAAGAGACC (((..(((....)))))),31.3,-14.5
GGTAAGCGAAAGCTGACC (((.(((....))).))),58.4,-26.2
GGTAAGGGAAACTTTACC (((((.(....).))))),36.4,-21.3
GGTAATCGAAAGATACC (((.(((....)))))),40.5,-27.2
GGTAATGGAAACATTACC (((((((....))))))),55.9,-42.8
GGTACACGAAAGTGAACC (((.(((....))).))),53.9,-36.8
GGTACACGAAAGTGGACC (((.(((....))).))),67.2,-38.2
GGTACCACGAAAGTGACC (((..(((....)))))),30.1,-13.4
GGTACCCGAAAGGGAACC (((.(((....))).))),59.7,-26.8
GGTACCGGAAACGATACC ((((.((....)).)))),42.7,-31.9
GGTACCGGAAACGGTGTC (..((((....))))..),36.7,-13.4

Sequence,Tm [1] [°C],folding enthalpy [2] [kcal/mol]
GGTACGGGAAACTGTGCC ((.((.(....).)).)),43.1,-31.2
GGTACTGGAAACAGCACC (((.(((....))).))),43.9,-29.3
GGTACTGGAAACGGTACC (((((.(....).))))),50.4,-40.9
GGTAGAGGAAACTCTACC (((((((....))))))),57.8,-46.8
GGTAGAGGAAACTCTGCC ((.((((....)))).)),49.2,-34.2
GGTAGCCCGAAAGGGACC (((..(((....)))))),33.6,-12.6
GGTAGCGAAAGCTGCACC ((((((....)))..))),39,-13.2
GGTAGCGAAAGCTGGACC ((((((....)))..))),37.4,-12.6
GGTAGCGAAAGCTTAACC ((((((....)))..))),38.1,-16.7
GGTAGCGCGAAAGCGACC (((..(((....)))))),40,-13.3
GGTAGCGGAAACGCTGCC ((.((((....)))).)),62.5,-37.9
GGTAGCGGAAACGCTGTC (..((((....))))..),34.8,-13.4
GGTAGGACGAAAGTCACC (((..(((....)))))),35.8,-15.5
GGTAGGGCGAAAGCCACC (((..(((....)))))),41.9,-14
GGTAGGGGAAACCCTGTC (..((((....))))..),32.2,-13.1
GGTAGTACGAAAGTAACC (((..(((....)))))),27.4,-10.7
GGTAGTCGAAAGACACC (((.(((....)))))),50.4,-20.1
GGTAGTGCGAAAGCAACC (((..(((....)))))),32,-10.8
GGTAGTGGAAACACTACC (((((((....))))))),62.9,-46.8
GGTAGTGGAAACATTGCC ((.(.((....)).).)),28.5,-17.1
GGTAGTGGAAACGCTATC (.(((.(....).))).),30.8,-15.7
GGTATACCGAAAGGTACC (((..(((....)))))),36.4,-12.8
GGTATACGAAAGTAACC (((.(((....)))))),34.9,-19.3

Sequence,Tm [1] [°C],folding enthalpy [2] [kcal/mol]
GGTATAGGAAACTATACC (((((((....))))))),52.1,-42.4
GGTATATCGAAAGATACC (((..(((....)))))),33.6,-16.3
GGTATCCGAAAGGAACC (((.(((....)))))),44.4,-18.8
GGTATCCGAAAGGAGACC (((.(((....))).))),58.5,-43
GGTATCGAAAGATAGACC ((((((....)))..))),30.6,-17
GGTATCGAAAGATCAACC ((((((....)))..))),27,-12.9
GGTATCGAAAGATGACC ((((((....))).))),36.6,-22.1
GGTATCGAAAGATTACC ((((((....))).))),37.7,-24.9
GGTATCGGAAACGATATC (.(((((....))))).),45.7,-24.1
GGTATCGGAAACGATGTC (..((((....))))..),31.9,-18.5
GGTATGGGAAACTGTACC ((((..(....)..)))),36.1,-21.9
GGTCACGAAAGTGCTACC ((((((....)))..))),36.3,-15.6
GGTCACGAAAGTGGAACC ((((((....)))..))),40.5,-18.3
GGTCACGAAAGTGGACC ((((((....))).))),55.3,-29
GGTCACGAAAGTGTAACC ((((((....)))..))),39.6,-18.3
GGTCACGAAAGTGTACC ((((((....))).))),51.5,-25.6
GGTCACGCGAAAGCGACC (((..(((....)))))),47.4,-14.2
GGTCACGGAAACACGACC ((((..(....)..)))),34.5,-18.5
GGTCAGCCGAAAGGCACC (((..(((....)))))),38.3,-11.4
GGTCAGGAAACTGACC ((((((....)))))),59.9,-44.5
GGTCAGGGAAACCCAACC (((..((....))..))),29,-9.32
GGTCAGGGAAACCCGACC ((((.((....)).)))),50.2,-32.6
GGTCAGTCGAAAGACACC (((..(((....)))))),32.9,-13.3

Sequence,Tm [1] [°C],folding enthalpy [2] [kcal/mol]
GGTCATCGAAAGATAACC (((.(((....))).))),39.4,-26.8
GGTCATCGAAAGATTACC (((.(((....))).))),42.6,-34.3
GGTCATGGAAACATGACC (((((((....))))))),65.5,-51.8
GGTCATGGAAACATGGCC ((.((((....)))).)),54.5,-60.3
GGTCATGGAAACGTGATC (.(((.(....).))).),35.5,-20
GGTCCAGGAAACCGGACC (((((.(....).))))),53.3,-38.8
GGTCCAGGAAACTGGGCC ((.((((....)))).)),60.2,-43.4
GGTCCCCCGAAAGGGACC (((..(((....)))))),63.9,-29.9
GGTCCCGAAAGGGAACC ((((((....))).))),60.5,-18.5
GGTCCCGAAAGGGCTACC ((((((....)))..))),39.8,-10.9
GGTCCGACGAAAGTCACC (((..(((....)))))),28.4,-14.1
GGTCCGCGAAAGCGACC (((.(((....)))))),62.4,-16.8
GGTCCGGGAAACCAGACC ((((.((....)).)))),46.4,-28.6
GGTCCGGGAAACTGGACC (((((.(....).))))),58.8,-45.3
GGTCCTCCGAAAGGAACC (((..(((....)))))),32.9,-13
GGTCGACCGAAAGGTACC (((..(((....)))))),31.8,-14
GGTCGAGGAAACTCGATC (.(((((....))))).),52.2,-30.7
GGTCGAGGAAACTTGGCC ((.(.((....)).).)),42.4,-25.3
GGTCGCCCGAAAGGGACC (((..(((....)))))),45.1,-15.8
GGTCGCGAAAGCGACACC ((((((....)))..))),60.7,-5.57
GGTCGCGAAAGCGGACC ((((((....))).))),67.1,-22.9
GGTCGCGAAAGCGGCACC ((((((....)))..))),52.8,-9.3
